{"source": "ChEMBL document CHEMBL1142132", "about": "“Sublethal concentrations of the aminoglycoside amikacin interfere with cell division without affecting chromosome dynamics” (2007)", "key": {"[1]": {"system": "Escherichia coli", "assay": "Distribution of Escherichia coli AB1157 IL05 new born cells containing one ori and one ter foci at 4 ug/ml after 14 hrs incubation", "assay_type": "functional", "procedure,_shortened": "(§1)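 IL05(pWX6) (LacI-CFP/TetR-YFP marking ori and ter arrays) grown at 37°C in M9-sodium acetate with required amino acids, 100 μg/ml ampicillin, 0.5 mM IPTG, 40 ng/ml anhydrotetracycline. AMK added at OD600 0.05. After 14 h, cells placed on 1% agarose-PBS pads, imaged (×100, phase plus fluorescence). 200 cells per culture classified by ori/ter foci number; three independent experiments.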"}, "[2]": {"system": "Escherichia coli", "assay": "Loss of cell viability in Escherichia coli AB1157 IL05 above 16 ug/ml after 8 hrs incubation", "assay_type": "functional, organism-based"}, "[3]": {"system": "Escherichia coli", "assay": "Distribution of Escherichia coli AB1157 IL05 new born cells containing one ori and one ter foci at 16 ug/ml after 14 hrs incubation", "assay_type": "functional", "procedure,_shortened": "as §1"}, "[4]": {"system": "Escherichia coli", "assay": "Distribution of Escherichia coli AB1157 IL05 new born cells containing one ori and one ter foci at 8 ug/ml after 14 hrs incubation", "assay_type": "functional", "procedure,_shortened": "as §1"}, "[5]": {"system": "Escherichia coli", "assay": "Distribution of Escherichia coli AB1157 IL05 new born cells containing one ori and one ter foci at 32 ug/ml after 14 hrs incubation", "assay_type": "functional", "procedure,_shortened": "as §1"}, "[6]": {"system": "Escherichia coli", "assay": "Distribution of Escherichia coli AB1157 IL05 new born cells containing duplicated sister ori foci at 4 ug/ml after 14 hrs incubation", "assay_type": "functional", "procedure,_shortened": "as §1"}, "[7]": {"system": "Escherichia coli", "assay": "Distribution of Escherichia coli AB1157 IL05 new born cells containing duplicated sister ori foci at 8 ug/ml after 14 hrs incubation", "assay_type": "functional", "procedure,_shortened": "as §1"}, "[8]": {"system": "Escherichia coli", "assay": "Distribution of Escherichia coli AB1157 IL05 new born cells containing duplicated sister ori foci at 16 ug/ml after 14 hrs incubation", "assay_type": "functional", "procedure,_shortened": "as §1"}, "[9]": {"system": "Escherichia coli", "assay": "Distribution of Escherichia coli AB1157 IL05 new born cells containing duplicated sister ori foci at 32 ug/ml after 14 hrs incubation", "assay_type": "functional", "procedure,_shortened": "as §1"}, "[10]": {"system": "Escherichia coli", "assay": "Distribution of Escherichia coli AB1157 IL05 new born cells containing duplicated ori and ter foci at 4 ug/ml after 14 hrs incubation", "assay_type": "functional", "procedure,_shortened": "as §1"}, "[11]": {"system": "Escherichia coli", "assay": "Distribution of Escherichia coli AB1157 IL05 new born cells containing duplicated ori and ter foci at 8 ug/ml after 14 hrs incubation", "assay_type": "functional", "procedure,_shortened": "as §1"}, "[12]": {"system": "Escherichia coli", "assay": "Distribution of Escherichia coli AB1157 IL05 new born cells containing duplicated ori and ter foci at 16 ug/ml after 14 hrs incubation", "assay_type": "functional", "procedure,_shortened": "as §1"}, "[13]": {"system": "Escherichia coli", "assay": "Distribution of Escherichia coli AB1157 IL05 new born cells containing duplicated ori and ter foci at 32 ug/ml after 14 hrs incubation", "assay_type": "functional", "procedure,_shortened": "as §1"}, "[14]": {"system": "Escherichia coli", "assay": "Distribution of Escherichia coli AB1157 IL05 new born cells containing four ori foci at 4 ug/ml after 14 hrs incubation", "assay_type": "functional", "procedure,_shortened": "as §1"}, "[15]": {"system": "Escherichia coli", "assay": "Distribution of Escherichia coli AB1157 IL05 new born cells containing four ori foci at 8 ug/ml after 14 hrs incubation", "assay_type": "functional", "procedure,_shortened": "as §1"}, "[16]": {"system": "Escherichia coli", "assay": "Distribution of Escherichia coli AB1157 IL05 new born cells containing four ori foci at 16 ug/ml after 14 hrs incubation", "assay_type": "functional", "procedure,_shortened": "as §1"}, "[17]": {"system": "Escherichia coli", "assay": "Distribution of Escherichia coli AB1157 IL05 new born cells containing four ori foci at 32 ug/ml after 14 hrs incubation", "assay_type": "functional", "procedure,_shortened": "as §1"}, "[18]": {"system": "Escherichia coli", "assay": "Distribution of Escherichia coli AB1157 IL05 new born cells containing eight ori foci at 4 ug/ml after 14 hrs incubation", "assay_type": "functional", "procedure,_shortened": "as §1"}, "[19]": {"system": "Escherichia coli", "assay": "Distribution of Escherichia coli AB1157 IL05 new born cells containing eight ori foci at 8 ug/ml after 14 hrs incubation", "assay_type": "functional", "procedure,_shortened": "as §1"}, "[20]": {"system": "Escherichia coli", "assay": "Distribution of Escherichia coli AB1157 IL05 new born cells containing eight ori foci at 16 ug/ml after 14 hrs incubation", "assay_type": "functional", "procedure,_shortened": "as §1"}, "[21]": {"system": "Escherichia coli", "assay": "Distribution of Escherichia coli AB1157 IL05 new born cells containing eight ori foci at 32 ug/ml after 14 hrs incubation", "assay_type": "functional", "procedure,_shortened": "as §1"}, "[22]": {"system": "Escherichia coli", "assay": "Sublethal concentration measured by presence of granular bodies in Escherichia coli AB1157 IL05 cells at 4 ug/ml after 14 hrs incubation", "assay_type": "functional, organism-based", "procedure,_shortened": "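IL05(pWX6) grown 14 h at 37°C in acetate minimal medium with AMK added at OD600 0.05. Cells then examined by phase-contrast microscopy in 27% gelatin-containing minimal medium, scoring polar granular bodies and nucleoids.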"}, "[23]": {"system": "Escherichia coli", "assay": "Assembly of Z-ring in Escherichia coli AB1157 IL06(pCP12) cells at 4 ug/ml"}}, "note": "Active and inactive are the calls of the source. No cut-off for these calls is given here."}
{"compound": "NCC[C@H](O)C(=O)N[C@@H]1C[C@H](N)[C@@H](O[C@H]2O[C@H](CN)[C@@H](O)[C@H](O)[C@H]2O)[C@H](O)[C@H]1O[C@H]1O[C@H](CO)[C@@H](O)[C@H](N)[C@H]1O", "note": "[AMIKACIN]", "values": [{"measurement": "Activity", "setting": "[1]", "result": 0, "unit": "%"}, {"measurement": "Activity", "setting": "[2]", "result": "inactive"}, {"measurement": "Activity", "setting": "[3]", "result": 6, "unit": "%"}, {"measurement": "Activity", "setting": "[4]", "result": 0, "unit": "%"}, {"measurement": "Activity", "setting": "[5]", "result": 32, "unit": "%"}, {"measurement": "Activity", "setting": "[6]", "result": 0, "unit": "%"}, {"measurement": "Activity", "setting": "[7]", "result": 0, "unit": "%"}, {"measurement": "Activity", "setting": "[8]", "result": 3, "unit": "%"}, {"measurement": "Activity", "setting": "[9]", "result": 37, "unit": "%"}, {"measurement": "Activity", "setting": "[10]", "result": 48, "unit": "%"}, {"measurement": "Activity", "setting": "[11]", "result": 36, "unit": "%"}, {"measurement": "Activity", "setting": "[12]", "result": 34, "unit": "%"}, {"measurement": "Activity", "setting": "[13]", "result": 31, "unit": "%"}, {"measurement": "Activity", "setting": "[14]", "result": 44, "unit": "%"}, {"measurement": "Activity", "setting": "[15]", "result": 69, "unit": "%"}, {"measurement": "Activity", "setting": "[16]", "result": 46, "unit": "%"}, {"measurement": "Activity", "setting": "[17]", "result": 0, "unit": "%"}, {"measurement": "Activity", "setting": "[18]", "result": 8, "unit": "%"}, {"measurement": "Activity", "setting": "[19]", "result": 5, "unit": "%"}, {"measurement": "Activity", "setting": "[20]", "result": 11, "unit": "%"}, {"measurement": "Activity", "setting": "[21]", "result": 0, "unit": "%"}, {"measurement": "Activity", "setting": "[22]", "result": "Active"}, {"measurement": "Activity", "setting": "[23]", "result": 35, "unit": "%"}]}
